pIC50: −log10 of the molar value. “Also recorded” adds a separate entry of the source. Blank lines part the entries; values can stand above or below the molecule they belong to.
Assays:
[1] = test system: CT-L activity of rabbit 20S proteasome; assay: Dialysis using purified rabbit 20S proteasome; format: biochemical
Outline: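 Dialysed (3500 MWCO) against assay buffer at 4 °C; sampled at 0, 0.25, 1, 2, 4 and 18 h. CT-L activity read with 20 μM Suc-LLVY-AMC, 1 h at 37 °C, AMC ex 355/em 460 nm. Normalised to DMSO control.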

MDA-MB-468 cells = assay: MTT proliferation/survival assay; format: cell-based, human; conditions: 120 h incubation
Outline: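 MDA-MB-468 cells were grown in DMEM with 10% FBS and penicillin/streptomycin at 37 °C in 5% CO2, then attached overnight. They were exposed to varying inhibitor concentrations for 120 h. MTT (1 mg/ml in fresh medium) was added for 3 h, formazan dissolved in DMSO, and absorbance read at 540 nm. IC50 came from the fit Y = M + (L–M)/(1+10^(X–logIC50)).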

[2] = biological target: PGPH-L activity of purified 20S rabbit proteasome (Oryctolagus cuniculus, UniProt G1T235); assay: PGPH-L proteolytic activity assay, fluorogenic peptide Z-Leu-Leu-Glu-AMC; format: biochemical
[3] = biological target: T1, T-L activity of purified 20S rabbit proteasome (Oryctolagus cuniculus, UniProt G1SWK8); assay: T-L proteolytic activity assay, fluorogenic peptide Bz-Val-Gly-Arg-AMC; format: biochemical
T1 sequence (G1SWK8 44-271): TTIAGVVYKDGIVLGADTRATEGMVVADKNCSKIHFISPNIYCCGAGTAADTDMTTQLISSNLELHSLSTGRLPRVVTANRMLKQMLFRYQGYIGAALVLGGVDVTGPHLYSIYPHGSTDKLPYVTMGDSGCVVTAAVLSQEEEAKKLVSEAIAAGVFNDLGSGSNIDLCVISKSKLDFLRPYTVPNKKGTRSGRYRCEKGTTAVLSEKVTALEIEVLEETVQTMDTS

[4] = biological target: proteasomal CT-L activity in intact human MDA-MB-468 cancer cells (Homo sapiens, UniProt P28074); assay: CT-L activity in intact MDA-MB-468 cells; format: cell-based
[5] = biological target: T2, CT-L proteolytic activity of the purified rabbit 20S proteasome (Oryctolagus cuniculus, UniProt G1T4Q9); assay: CT-L proteolytic activity assay, fluorogenic peptide Suc-Leu-Leu-Val-Tyr-AMC; format: biochemical; conditions: for fold loss of CT-L activity compared to 11ad: relative to 11ad; for IC50: IC50 (μM) CT-L, 1 nM purified 20S rabbit proteasome, 20 μM Suc-Leu-Leu-Val-Tyr-AMC, 1 h at 37 °C, average of 2 or more determinations
T2 sequence (G1T4Q9 60-263): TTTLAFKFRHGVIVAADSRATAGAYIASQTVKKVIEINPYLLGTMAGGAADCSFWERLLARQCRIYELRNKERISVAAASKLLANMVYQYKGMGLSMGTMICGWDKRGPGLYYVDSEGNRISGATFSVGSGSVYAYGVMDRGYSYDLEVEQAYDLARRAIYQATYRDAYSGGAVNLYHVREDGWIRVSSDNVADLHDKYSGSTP

pIC50 [2]: < 4.00 | pIC50 [3]: < 4.00
SMILES: Cc1ccc(OCC(=O)N(Cc2nc(-c3ccc(C)cc3)no2)C(C)C)cc1 [Compound 1, N-Isopropyl-N-((3-p-tolyl-1,2,4-oxadiazol-5-yl)methyl)-2-(p-tolyloxy)acetamide]
time to full recovery of CT-L activity upon dialysis ([1]; pre-incubation with 10 μM compound for 30 min, dialysis at 4 °C): ≤ 2 h | inhibition of tumor cell survival/proliferation (MTT) (MDA-MB-468 cells): inhibited survival/proliferation

pIC50 [4]: 6.43 | pIC50 [2]: < 4.00 | fold more potent than 1 (CT-L IC50) ([5]; relative to compound 1): 22 fold | pIC50 [3]: < 4.00
SMILES: CCCc1ccc(OCC(=O)N(Cc2nc(-c3cccnc3)no2)C(C)C)cc1 [Compound 11ad]
inhibition of tumor cell survival/proliferation (MTT) (MDA-MB-468 cells): inhibited survival/proliferation; also recorded: anti-proliferative activity at low micromolar concentrations

fold loss of CT-L activity compared to 11ad [5]: 3 fold
SMILES: CCCc1ccc(OCC(=O)N(Cc2nc(-c3cnccn3)no2)C(C)C)cc1 [Compound 11am, N-Isopropyl-2-(4-propylphenoxy)-N-((3-(pyrazin-2-yl)-1,2,4-oxadiazol-5-yl)methyl)acetamide]

fold loss of CT-L activity compared to 11ad [5]: 40 fold
SMILES: CCCc1ccc(OCC(=O)N(Cc2nc(-c3ncccn3)no2)C(C)C)cc1 [Compound 11ao, N-Isopropyl-2-(4-propylphenoxy)-N-((3-(pyrimidin-2-yl)-1,2,4-oxadiazol-5-yl)methyl)acetamide]

fold loss of CT-L activity compared to 1 ([5]; relative to compound 1): 10 fold
SMILES: CC(C)N(Cc1nc(-c2ccccc2)no1)C(=O)COc1ccccc1 [Compound 11j, N-Isopropyl-2-phenoxy-N-((3-phenyl-1,2,4-oxadiazol-5-yl)methyl)acetamide]

fold loss of CT-L activity compared to 1 ([5]; relative to compound 1): 14 fold
SMILES: Cc1ccc(-c2noc(CN(C(=O)COc3ccccc3)C(C)C)n2)cc1 [Compound 11k, N-Isopropyl-2-phenoxy-N-((3-p-tolyl-1,2,4-oxadiazol-5-yl)methyl)acetamide]

fold loss of CT-L activity compared to 1 ([5]; relative to compound 1): 18 fold
SMILES: CC(C)N(Cc1nc(-c2ccc(C(F)(F)F)cc2)no1)C(=O)COc1ccccc1 [Compound 11l, N-Isopropyl-2-phenoxy-N-((3-(4-(trifluoromethyl)phenyl)-1,2,4-oxadiazol-5-yl)methyl)acetamide]

IC50 [5]: > 10 µM
SMILES: CC(C)N(Cc1nc(-c2ccccc2)no1)C(=O)COc1ccc(-c2ccccc2)cc1 [Compound 11q, 2-(Biphenyl-4-yloxy)-N-isopropyl-N-((3-phenyl-1,2,4-oxadiazol-5-yl)methyl)acetamide]

IC50 [5]: > 10 µM
SMILES: CC(C)N(Cc1nc(-c2ccccc2)no1)C(=O)COc1ccc2cc(Br)ccc2c1 [Compound 11r, 2-(6-Bromonaphthalen-2-yloxy)-N-isopropyl-N-((3-phenyl-1,2,4-oxadiazol-5-yl)methyl)acetamide]

fold loss of CT-L inhibitory activity compared to 11b ([5]; relative to 11b): 16 fold
SMILES: CC(C)N(Cc1nc(-c2ccccc2)no1)C(=O)COc1ccc(F)cc1 [Compound 11s, 2-(4-Fluorophenoxy)-N-isopropyl-N-((3-phenyl-1,2,4-oxadiazol-5-yl)methyl)acetamide]

fold loss of CT-L activity compared to 1 ([5]; relative to compound 1): 4 fold
SMILES: Cc1ccc(OCC(=O)N(Cc2nc(-c3ccc(C)cc3)no2)CC(C)C)cc1 [Compound 12a, N-Isobutyl-N-((3-p-tolyl-1,2,4-oxadiazol-5-yl)methyl)-2-(p-tolyloxy)acetamide]

fold loss of CT-L activity compared to 1 ([5]; relative to compound 1): 10 fold
SMILES: CCN(Cc1nc(-c2ccc(C)cc2)no1)C(=O)COc1ccc(C)cc1 [Compound 12b, N-Ethyl-N-((3-p-tolyl-1,2,4-oxadiazol-5-yl)methyl)-2-(p-tolyloxy)acetamide]

IC50 [5]: > 10 µM
SMILES: Cc1ccc(CNC(=O)N(Cc2nc(-c3ccccc3)no2)C(C)C)cc1 [Compound 14, 1-Isopropyl-3-(4-methylbenzyl)-1-((3 phenyl-1,2,4-oxadiazol-5-yl)methyl)urea]

IC50 [5]: > 10 µM
SMILES: Cc1ccc(OCC(=O)N(CCc2nc(-c3ccccc3)no2)C(C)C)cc1 [Compound 23, N-Isopropyl-N-(2-(3-phenyl-1,2,4-oxadiazol-5-yl)ethyl)-2-(p-tolyloxy)acetamide]

SMILES: CC(=O)N[C@@H](CSC(=O)[C@]1([C@@H](O)C(C)C)NC(=O)[C@H](C)[C@@H]1O)C(=O)O [lactacystin, reference compound]
CT-L activity recovered upon dialysis ([1]; after 18 hours of dialysis, lactacystin 2.5 μM): very little CT-L activity was recovered

Source: article PMC3774303 (Journal of medicinal chemistry, 2013)
